Reference: ChEMBL document CHEMBL1212778, “Small-molecule inhibitors target Escherichia coli amyloid biogenesis and biofilm formation” (2009)
The source made the active and inactive calls. No cut-off for these calls is given here.

Tests used:
Escherichia coli [1] = assay: Inhibition of curli protein biogenesis in uropathogenic Escherichia coli UTI89 at 60 to 250 uM after 48 hrs by electron microscopy; assay type: functional, organism-based
Outline: (§1)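 UTI89 was inoculated from an overnight LB culture into YESCA broth containing compound and shaken at 100 rpm, 28 °C, for 48 h. Cells were pelleted, resuspended in PBS and normalized to OD600 0.5. Curli were dissolved with formic acid and analysed by curli-antibody immunoblot. Samples prepared the same way were also imaged by high-resolution EM.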

Escherichia coli [2] = assay: Inhibition of CsgF biogenesis in Escherichia coli K-12 at 2.5 mM after […] by polyacrylamide gel-shift assay; assay type: functional, organism-based
Outline: (§2)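 MC4100 was grown 48 h at 26 °C on YESCA agar containing compound at 0.1, 1.0 or 2.5 mM final, with a DMSO carrier control (3.6% v/v). Cells were resuspended in PBS to OD600 0.5 and curli were dissociated with HFIP or formic acid. CsgA, CsgB, CsgF and CsgG were detected by SDS-PAGE immunoblot with curli-specific antibodies. MC4100Δcsg served as negative control.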

Escherichia coli [3] = assay: Inhibition of type 1 pili biogenesis in uropathogenic Escherichia coli UTI89 assessed as complete inhibition of biofilm formation in PVC wells at 50 uM after 48 hrs in LB broth medium by crystal violet staining; assay type: functional; details: UTI89, 48 h
Outline: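 UTI89 was grown 48 h in LB broth in PVC microtiter wells with compound; biofilm here is type 1 pili-dependent. Wells were rinsed and stained with crystal violet. Percent inhibition is relative to no-compound controls on each plate, from four experiments.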

Escherichia coli [4] = assay: Inhibition of type 1 pili biogenesis in uropathogenic Escherichia coli UTI89 at 500 uM after 48 hrs in YESCA broth medium by congo red staining-based confocal microscopy; assay type: functional, organism-based; details: in the assay text read “curli-dependent pellicle formation” for “type 1 pili biogenesis”
Outline: (§3)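 Pellicle formation was scored visually in a 24-well plate assay. UTI89 was grown in Congo red-containing YESCA broth at 30 °C, with pellicles judged about 48 h after inoculation. DMSO carrier served as control.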

Escherichia coli [5] = assay: Inhibition of curli protein biogenesis in uropathogenic Escherichia coli UTI89 assessed as complete inhibition of biofilm formation in PVC wells at 50 to 400 uM after 48 hrs in YESCA broth medium by crystal violet staining; assay type: functional, organism-based
Outline: (§4)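 UTI89 was grown 48 h in YESCA broth in PVC microtiter wells with compound. Wells were rinsed, stained with crystal violet and quantified. Percent inhibition is relative to no-compound controls included on each plate. Data are four experiments, with bars as s.d.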

Escherichia coli [6] = assay: Inhibition of CsgG biogenesis in Escherichia coli K-12 at 2.5 mM after […] by polyacrylamide gel-shift assay; assay type: functional, organism-based; outline: as §2
Escherichia coli [7] = assay: Antibacterial activity against Escherichia coli UTI89 at 400 uM after 24 hrs by spectrophotometry; assay type: functional, organism-based
Escherichia coli [8] = assay: Inhibition of type 1 pili biogenesis in uropathogenic Escherichia coli UTI89 at 5 to 15 uM after 48 hrs by congo red staining-based confocal microscopy; assay type: functional, organism-based
Escherichia coli [9] = assay: Inhibition of curli protein biogenesis in uropathogenic Escherichia coli UTI89 at 60 to 250 uM after 48 hrs in YESCA broth medium by polyacrylamide gel-shift assay; assay type: functional, organism-based; outline: as §1
Escherichia coli [10] = assay: Inhibition of curli protein biogenesis in uropathogenic Escherichia coli UTI89 assessed as complete inhibition of biofilm formation in PVC wells at 400 uM after 48 hrs in YESCA broth medium by crystal violet staining; assay type: functional, organism-based; outline: as §4
Escherichia coli [11] = assay: Inhibition of curli protein biogenesis in uropathogenic Escherichia coli UTI89 assessed as complete inhibition of biofilm formation in PVC wells at 200 uM after 48 hrs in YESCA broth medium by crystal violet staining; assay type: functional, organism-based; outline: as §4
Escherichia coli [12] = assay: Inhibition of curli protein biogenesis in Escherichia coli K-12 at 2.5 mM […] by polyacrylamide gel-shift assay; assay type: functional, organism-based; outline: as §2
[13] = molecular target: Major curlin subunit (Escherichia coli (strain K12)) (UniProt P28307); assay: Inhibition of CsgA polymerization in Escherichia coli K-12 at 125 uM after 24 hrs by thioflavin-T amyloid polymerization assay
Sequence of Major curlin subunit (Escherichia coli (strain K12)) (P28307 whole entry): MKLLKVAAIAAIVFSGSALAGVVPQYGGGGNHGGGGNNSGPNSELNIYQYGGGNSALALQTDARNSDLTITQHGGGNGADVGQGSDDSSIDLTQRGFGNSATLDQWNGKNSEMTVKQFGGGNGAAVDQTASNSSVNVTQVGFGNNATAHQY
Outline: (§5)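 Freshly purified, soluble, unstructured C-terminal His6-CsgA (25 μM) was incubated with 25 μM ThT with or without compound. Fluorescence (excitation 438 nm, emission 495 nm) was followed over time at 60-min intervals. Soluble CsgA was confirmed by SDS-PAGE and anti-CsgA western blot, since polymerized CsgA is SDS-insoluble.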

Escherichia coli [14] = assay: Inhibition of curli protein biogenesis in uropathogenic Escherichia coli UTI89 assessed as inhibition of biofilm formation in PVC wells at 100 uM after 48 hrs in YESCA broth medium by crystal violet staining; assay type: functional; details: UTI89, 48 h; outline: as §4
[15] = molecular target: Major curlin subunit (Escherichia coli (strain K12)) (UniProt P28307); assay: Inhibition of CsgA polymerization in Escherichia coli K-12 at 25 uM after 24 hrs by thioflavin-T amyloid polymerization assay; outline: as §5
Escherichia coli [16] = assay: Inhibition of type 1 pili biogenesis in uropathogenic Escherichia coli UTI89 at 25 uM after 48 hrs in YESCA broth medium by […]; assay type: functional, organism-based; outline: as §3
Escherichia coli [17] = assay: Inhibition of curli protein biogenesis in uropathogenic Escherichia coli UTI89 at 60 to 250 uM after 48 hrs in YESCA broth medium by polyacrylamide gel-shift assay
Escherichia coli [18] = assay: Inhibition of type 1 pili biogenesis in uropathogenic Escherichia coli UTI89 at 5 to 15 uM after 48 hrs by calcofluor staining-based confocal microscopy; assay type: functional, organism-based
Escherichia coli [19] = assay: Inhibition of type 1 pili biogenesis in uropathogenic Escherichia coli UTI89 at 5 to 15 uM after 48 hrs by SYTO83 staining-based confocal microscopy; assay type: functional, organism-based
[20] = molecular target: Major curlin subunit (Escherichia coli (strain K12)) (UniProt P28307); assay: Inhibition of CsgA polymerization in Escherichia coli K-12 at 10 uM after 24 hrs by thioflavin-T amyloid polymerization assay; outline: as §5
Escherichia coli [21] = assay: Antibacterial activity against uropathogenic Escherichia coli UTI89 infected in C3H/HeN mouse assessed as reduction bacterial load in bladder at 250 uM after 6 hrs post-infection by punctate violet staining relative to control; assay type: functional, Urinary bladder
Outline: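 UTI89 was grown under type 1 pili-inducing conditions with or without 250 μM compound, then resuspended in PBS to OD600 0.5. 50 μl (1–2 × 10^7 CFU) was instilled transurethrally into 7–8-week-old female C3H/HeN mice. At 6 hpi, bladders were homogenized and plated for CFU (16 h, 37 °C), or fixed and LacZ-stained to count IBCs. Two-tailed Mann-Whitney test.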

Escherichia coli [22] = assay: Inhibition of […] in uropathogenic Escherichia coli UTI89 at 5 uM after 48 hrs in YESCA broth medium by congo red staining-based […]; assay type: functional, organism-based; outline: as §3
Escherichia coli [23] = assay: Inhibition of curli protein biogenesis in Escherichia coli K-12 at 1 mM after […] by polyacrylamide gel-shift assay; assay type: functional, organism-based; outline: as §2
Escherichia coli [24] = assay: Inhibition of curli protein biogenesis in uropathogenic Escherichia coli UTI89 assessed as inhibition of biofilm formation in PVC wells at 50 uM after 48 hrs in YESCA broth medium by crystal violet staining; assay type: functional; details: UTI89, 48 h; outline: as §4

Row | Compound | inhibition (Escherichia coli [1]) | inhibition (Escherichia coli [2]) | inhibition at 50 µM (Escherichia coli [3]) [%] | inhibition (Escherichia coli [6]) | Activity (Escherichia coli [7]) | inhibition (Escherichia coli [8]) | inhibition (Escherichia coli [9]) | inhibition (Escherichia coli [10]) | inhibition (Escherichia coli [11]) | inhibition (Escherichia coli [12]) | inhibition [13] | inhibition at 100 µM (Escherichia coli [14]) [%] | inhibition [15] | inhibition (Escherichia coli [17]) | inhibition (Escherichia coli [18]) | inhibition (Escherichia coli [19]) | inhibition (Escherichia coli [22]) | also measured
1 | O=C(O)[C@@H]1CSc2c(C3CC3)c(Cc3cccc4ccccc34)cc(=O)n21 | inactive | inactive | 38 | inactive | inactive |  |  |  |  |  |  |  |  |  |  |  |  | inhibition (Escherichia coli [4]): inactive; inhibition (Escherichia coli [5]): inactive
2 | O=C(O)[C@@H]1CSc2c(-c3ccc(F)c(F)c3)c(Cc3ccc4ccccc4c3)cc(=O)n21 | Active | inactive | 92 | inactive | inactive | Active | Active | Active | Active | Active | Active | 50 | Active | Active | Active | Active |  | inhibition (Escherichia coli [16]): Active
3 | O=C(O)[C@@H]1CSc2c(-c3cccc(C(F)(F)F)c3)c(Cc3cccc4ccccc34)cc(=O)n21 | Active | inactive | 99 | inactive | inactive | Active | Active |  |  |  | Active | 90 | Active | Active | Active | Active | Active | inhibition [20]: Active; fold change (FC) (Escherichia coli [21]): 10; inhibition (Escherichia coli [23]): Active; inhibition at 50 µM (Escherichia coli [24]): 50%
4 | O=C(O)[C@@H]1CSc2c(-c3ccc(Br)cc3)c(Cc3cccc4ccccc34)cc(=O)n21 | Active | inactive |  | inactive | inactive |  | Active | Active | Active | inactive |  | 50 |  | Active |  |  | inactive | 
